According to publication PMC3692342 (International Journal of Nanomedicine, 2013):
Marks after values point to notes of the source that are not given here.

What was measured:
ethanol-induced ulcers = assay: Ethanol-induced gastric ulcer in rats; type: in vivo, Sprague Dawley male rats
[1] = Pharmacokinetic study in rabbits; type: in vivo, New Zealand White rabbits
WRL-68 cells = assay: MTT cell viability assay on normal human hepatic cells; settings: 24 hours, TQNLC concentration based on amount of TQ
Procedure, shortened: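 Human normal liver WRL-68 cells were grown in DMEM with 10% FBS, 100 units/mL penicillin and 0.1 mg/mL streptomycin at 37°C under 5% CO2. They were seeded at 1 × 10^5 cells/mL, held 24 h, then exposed to test compound for 24 h. MTT (2 mg/mL) was added for 1 h and A570 read. Viability is % of untreated absorbance; IC50 is the concentration giving 50% growth loss. Cisplatin served as positive control.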

[2] = oral pretreatment 60 mg/Kg 1 h before ethanol
[3] = New Zealand White, rabbit, plasma, ip, 10 mg/kg
[4] = TQ in rabbits, single extravascular (IP) dose of TQNLC(20) 10 mg/kg, n = 3
[5] = oral pretreatment 20 mg/kg 1 h before ethanol

In the case of `CC1=CC(=O)C(C(C)C)=CC1=O` [Thymoquinone, thymoquinone], the “I% (inhibition percentage of ulcer area)” value (ethanol-induced ulcers; [2]) is reported as 89.1%, the “Mucus (weight of gastric mucosa)” value (ethanol-induced ulcers; [2]) is reported as 3.24 ± 0.4^d and the “UA (ulcer area)” value (ethanol-induced ulcers; [2]) is reported as 112.4 ± 3.2^e mm^2. For the same compound, the “pH (gastric juice)” value (ethanol-induced ulcers; [2]) was 6.5 ± 0.3^c, the AUC(0-inf) [1, 3] was 26822 ± 9.4 ng·h/mL and the Cmax [1, 3] was 4810 ± 55.5 ng/mL. For the same compound, the Tmax [1, 3] was 3.96 ± 0.19 h, the half-life [1, 3] was 4.493 ± 0.015 h and the “CL (clearance)” value [1, 4] was 11.8 ± 0.517 mL/min/kg. For the same compound, the “Vd (volume of distribution)” value [1, 4] was 4.32 ± 0.34 L/kg.
In the case of `N.N.[Cl][Pt][Cl]` [cisplatin], the “IC50 (concentration causing 50% loss of cell growth)” value (WRL-68 cells) is reported as 5.1 ± 0.28 µg/mL.
With `COc1ccc2[nH]c([S+]([O-])Cc3ncc(C)c(OC)c3C)nc2c1` (stereo not shown) [Omeprazole] the “PAS-positive mucus versus ulcer control group (in words)” value (ethanol-induced ulcers; oral 20 mg/kg, PAS staining) was “more PAS-positive mucus”, the “Histopathology of stomach versus ulcer control group (in words)” value (ethanol-induced ulcers; oral 20 mg/kg, hematoxylin and eosin) was “improved” and the “I% (inhibition percentage of ulcer area)” value (ethanol-induced ulcers; [5]) was 80.8%. The “UA (ulcer area)” value (ethanol-induced ulcers; [5]) was 183 ± 5.8^b mm^2 and the “pH (gastric juice)” value (ethanol-induced ulcers; oral pretreatment 20 mg/kg 1 h before ethanol 5 mL/kg) was 6.43 ± 0.2^b.
